# Reference: ChEMBL document CHEMBL4513216, “Probing the Open Global Health Chemical Diversity Library for Multistage-Active Starting Points for Next-Generation Antimalarials” (ACS Infect Dis, 2020)
# Test: Toxicity liver stage against HepG2, at 10uM
# Format: cell-based
# Design: test concentration 10 uM, cell line HepG2-A16-CD81EGFP
# Conditions: human, HepG2-A16-CD81EGFP cells; read-out: INHIBITION
# Summary of the method: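 Uninfected HepG2-A16-CD81EGFP cells, 3 × 10^3 per well, 1536-well, plated on prespotted compound at 10 μM final, parasite-free screening media added to match infected plates; puromycin 10 μM positive, DMSO 0.5% negative; run in parallel with 48 h PbLuc assay at 37 °C, 5% CO2; viability by CellTiter-Glo luminescence, normalized to controls.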
structure (smiles),measurement,value
CN(C)C(=O)NC1COC2(CCN(S(=O)(=O)c3ccccc3)CC2)C1 (stereo unspecified),cytotoxicity at 10 µM,-88.5%
COc1cccc2c1OCC(NC(=O)NCc1cccs1)C2 (stereo unspecified),cytotoxicity at 10 µM,-11%
O=C(NCCCO)c1cc(-c2ccc3c(c2)CCO3)n[nH]1,cytotoxicity at 10 µM,-4.24%
COCCNc1nnc(S(=O)(=O)CCC(C)(C)C#N)s1,cytotoxicity at 10 µM,10.7%
N[C@H]1CN(C(=O)Cc2ccc(CO)cc2)C[C@@H]1C1CC1,cytotoxicity at 10 µM,-5.68%
CC1CCN(Cc2ccc(CNC(=O)c3ccn(C)c(=O)c3)cc2)CC1,cytotoxicity at 10 µM,-2.94%
COCCN1CCC2(CC1)CN(Cc1cccc(C)n1)C(=O)CO2,cytotoxicity at 10 µM,-4.52%
O=C(Cc1cccs1)N1CCCC(CNS(=O)(=O)Cc2ccccc2)C1 (stereo unspecified),cytotoxicity at 10 µM,5.78%
CCc1nc(C(=O)N2CCOCC2CC(=O)c2ccccc2)c[nH]1 (stereo unspecified),cytotoxicity at 10 µM,-0.613%
COc1ccc(CCC(=O)N2CCN(c3nc(C)ns3)CC2)cc1,cytotoxicity at 10 µM,6.26%
CN1CCC(CNC(=O)c2cccc(NC(N)=O)c2)c2ccccc21 (stereo unspecified),cytotoxicity at 10 µM,3.86%
Cc1ncccc1OCC(=O)N1CCN[C@H]2CS(=O)(=O)C[C@H]21,cytotoxicity at 10 µM,13.1%
CC(C)C(=O)N1Cc2ccccc2CC2(CCCN2C)C1 (stereo unspecified),cytotoxicity at 10 µM,4.51%
COc1ccccc1C(=O)N1C[C@@H]2CCCCN(CC(N)=O)[C@@H]2C1,cytotoxicity at 10 µM,-4.43%
Cc1nnc(NC(=O)CN2CCCC2c2noc(C(C)C)n2)s1 (stereo unspecified),cytotoxicity at 10 µM,-9.05%
COCCN1CCC2(CC1)COc1ccccc1S(=O)(=O)N(C)C2,cytotoxicity at 10 µM,-1.28%
O=C(NCC(F)(F)F)C1CSCN1S(=O)(=O)c1cccc(F)c1 (stereo unspecified),cytotoxicity at 10 µM,18.7%
Cc1cc2cc(C(=O)N[C@@H]3CC[C@@H](N4CCNC(=O)C4)[C@@H]3O)ccc2o1,cytotoxicity at 10 µM,-5%
O=C(c1cccc(-n2cnnn2)c1)N1CCC2(CC1)OCCO2,cytotoxicity at 10 µM,-126%
CC(C)c1nnc(NC(=O)CCC(=O)NCC2CCCO2)s1 (stereo unspecified),cytotoxicity at 10 µM,-9.58%
CCc1nc2c(c(N3CCOCC3)n1)CCN(C(=O)N1CCCC1)CC2,cytotoxicity at 10 µM,7.6%
Cc1cn2c(n1)CCC(NC(=O)Cn1cncn1)C2 (stereo unspecified),cytotoxicity at 10 µM,-3.86%
NC1(c2nc(-c3ccccc3)cc(=O)[nH]2)CCCCC1,cytotoxicity at 10 µM,7.25%
CC(=O)NCC1CCN(c2ccnc3ccc(Br)cc23)CC1,cytotoxicity at 10 µM,14.2%
O=C(c1cnccn1)N1CCC2(CC1)CC(Oc1ccccc1)CO2 (stereo unspecified),cytotoxicity at 10 µM,2.74%
O=C(CCOc1ccccc1F)N1CCCC(n2cncn2)C1 (stereo unspecified),cytotoxicity at 10 µM,-1.22%
O=C1CC(C(=O)Nc2nnc(-c3ccoc3)[nH]2)c2ccccc2N1 (stereo unspecified),cytotoxicity at 10 µM,0.841%
CCNC(=O)CCN1CCCC1c1cccc2c1OCCO2 (stereo unspecified),cytotoxicity at 10 µM,-4%
Cc1cc2nc(-c3ccccc3)cc(NCC3CCS(=O)(=O)C3)n2n1 (stereo unspecified),cytotoxicity at 10 µM,1.38%
COc1ccc(Br)cc1CCC(=O)N1CCC(O)CC1,cytotoxicity at 10 µM,-1.96%
Cc1nc(-c2ccc(C(=O)O)cc2)cc(C2CCN(C(C)C)CC2)n1,cytotoxicity at 10 µM,-6.69%
CC(C)Oc1cccc(C(=O)Nc2nncs2)c1,cytotoxicity at 10 µM,-3.49%
CC(C)[C@@H]1CN(Cc2ccsc2)C[C@H]1NS(=O)(=O)N(C)C,cytotoxicity at 10 µM,-23.5%
CCOC(=O)N1CCC(NCC2CCN(c3cnn(C)c(=O)c3)C2)CC1 (stereo unspecified),cytotoxicity at 10 µM,8.39%
O=C(c1cc2cccc(F)c2[nH]1)N1C[C@@H](O)[C@H](N2CCCC2)C1,cytotoxicity at 10 µM,0.152%
CN(C)Cc1cnc2n1CCN(C(=O)C1CC=CC1)CC2,cytotoxicity at 10 µM,-81.3%
CCN(CCn1cccn1)Cc1nc(-c2cc(F)ccc2F)oc1C,cytotoxicity at 10 µM,-1.57%
NC(=O)Nc1cc(F)ccc1SCC(F)F,cytotoxicity at 10 µM,0.0687%
CCCN1CCN(C(=O)c2scnc2C)CC1,cytotoxicity at 10 µM,-0.73%
O=C(Cc1cccs1)N1C[C@@H]2OCCN(CC3CCCO3)[C@@H]2C1 (stereo partly specified),cytotoxicity at 10 µM,-11%
CC(=O)Nc1nc(C(=O)N2CCCC2Cn2cccn2)cs1 (stereo unspecified),cytotoxicity at 10 µM,-5.42%
Cc1cc(N2CCC(NS(C)(=O)=O)CC2)nc(C(C)C)n1,cytotoxicity at 10 µM,-3.36%
CCS(=O)(=O)N1CCCC(c2nccn2Cc2ccccn2)C1 (stereo unspecified),cytotoxicity at 10 µM,-10.5%
CCC1(C(=O)O)CCCN(C(=O)c2ccc(N3CCN(C)CC3)cc2)C1 (stereo unspecified),cytotoxicity at 10 µM,-2.35%
O=S(=O)(N1CCCC1)N1CCc2sccc2C1,cytotoxicity at 10 µM,1.7%
CCNc1ccnc(N2CCN(Cc3ncccc3C)CC2)n1,cytotoxicity at 10 µM,-5.59%
CCn1cnnc1CNC(=O)N1CCN(Cc2ccco2)CC1,cytotoxicity at 10 µM,-17.4%
Cc1ccc(N2CCCN(C(=O)C3(C#N)CCCCC3)CC2)nn1,cytotoxicity at 10 µM,-7.7%
CC(C)C[C@H](N)c1nnc(SCC(N)=O)o1,cytotoxicity at 10 µM,4.95%
Cc1ccc(C(=O)O)cc1S(=O)(=O)N(C)c1cccc(C#N)c1,cytotoxicity at 10 µM,10.6%
O=C1NCCN2CCN(C(=O)Nc3ccc(-c4ccccc4)cc3)CC12 (stereo unspecified),cytotoxicity at 10 µM,-119%
CC(NC(=O)CCOc1ccc(F)cc1)c1nnc2n1CCCCC2 (stereo unspecified),cytotoxicity at 10 µM,-8.71%
Cc1cc(CN2CCN(C(C)c3nc(C4CC4)no3)CC2)no1 (stereo unspecified),cytotoxicity at 10 µM,1.35%
Cc1cc(C)n(CCC2CC(=O)Nc3cc(O)c(C)cc32)n1 (stereo unspecified),cytotoxicity at 10 µM,-1.74%
Cc1ncsc1C(=O)N1CCCC(c2cc(C(F)F)n3ncnc3n2)C1 (stereo unspecified),cytotoxicity at 10 µM,4.05%
CCCc1noc(CCC(=O)N2CCCC2c2ccc(OC)cc2)n1 (stereo unspecified),cytotoxicity at 10 µM,-0.403%
O=C(N1CCCC1)N1CCc2ncnc(C3CCOC3)c2CC1 (stereo unspecified),cytotoxicity at 10 µM,3.45%
CCc1nnc(NC(=O)CCN2CC=C(c3cnn(C)c3)CC2)s1,cytotoxicity at 10 µM,2.66%
CC(C)c1nn(C)c(N(C)C)c1CNC1CCc2cc(F)ccc21 (stereo unspecified),cytotoxicity at 10 µM,1.93%
CN(C)C(=O)c1cccc(NC(=O)Cc2cc(F)ccc2F)n1,cytotoxicity at 10 µM,-2.64%
CS(=O)(=O)N1CC[C@]2(C[C@@H](Oc3ccccn3)CO2)C1,cytotoxicity at 10 µM,-144%
CCOC(=O)N1[C@@H](c2ccco2)[C@@H](C(=O)NC)C[C@]12CCCCNC2=O,cytotoxicity at 10 µM,-4.57%
COc1ccccc1Oc1ncccc1CNC(=O)[C@H](C)O,cytotoxicity at 10 µM,-2.64%
Cc1cc(C)nc(N2CCC(c3nnc(CN(C)C)n3C3CC3)CC2)n1,cytotoxicity at 10 µM,-0.578%
CC(C)c1cc2c(O)nc(CSCC(=O)NCc3ccccn3)nc2s1,cytotoxicity at 10 µM,-5.29%
Cc1nccn1-c1cc(CNC(=O)NCC2CCCO2)ccn1 (stereo unspecified),cytotoxicity at 10 µM,-7.9%
CN1CCN(CCC(F)(F)C(F)F)CC12CCNC(=O)CC2 (stereo unspecified),cytotoxicity at 10 µM,-39.7%
Cc1c(C2SCC(=O)Nc3c2cnn3C(C)(C)C)cnn1C (stereo unspecified),cytotoxicity at 10 µM,-1.21%
Cc1ncsc1C(=O)N1CCN(Cc2cscn2)CC1,cytotoxicity at 10 µM,-2.65%
O=C(c1cccn1Cc1cccs1)N1CCN2CCCCC2C1 (stereo unspecified),cytotoxicity at 10 µM,-7.42%
CN(C)CCOCC1CN(Cc2cccs2)Cc2ccnn2C1 (stereo unspecified),cytotoxicity at 10 µM,-0.903%
Cc1ccc(C2(CN3CCN(Cc4cncn4C)CC3)CC2)cc1,cytotoxicity at 10 µM,-13.1%
Cc1nc(COc2ccc(CNCCn3cccn3)cc2)cs1,cytotoxicity at 10 µM,-8.96%
CC(C)(O)CN1CCN(C(=O)C2CSc3ccccc3O2)CC1 (stereo unspecified),cytotoxicity at 10 µM,2.16%
CCn1ccnc1CN(C)C(=O)Cn1ccc2ccccc2c1=O,cytotoxicity at 10 µM,2.37%
CC(C)CN1C[C@H]2CCN(C(=O)NC3CCCC3)CC[C@H]2S1(=O)=O,cytotoxicity at 10 µM,7.31%
CCOc1ncnc2c1CCN(C(=O)c1cnccn1)CC2,cytotoxicity at 10 µM,-6.13%
Cc1cc(N2CCCC3(CN(C)C(=O)O3)C2)c2cc3c(cc2n1)OCO3 (stereo unspecified),cytotoxicity at 10 µM,-5.05%
O=C(C1CC1)N1CCN(c2ccc(-n3cncn3)nn2)CC1,cytotoxicity at 10 µM,-4.83%
O=C(NCC1CCCN1CCc1ccccc1)NCC1(O)CCC1 (stereo unspecified),cytotoxicity at 10 µM,-3.06%
CNCC1CCC(c2cc(CN(C)C(=O)c3cnccn3)n(C)n2)CC1 (stereo unspecified),cytotoxicity at 10 µM,-5.1%
